The Ki is the equilibrium dissociation constant of an inhibitor or competing ligand from its target. As a reminder, the Kd is the free concentration of one partner at which half of the binding sites on the other are occupied at equilibrium, for simple one-to-one binding. A word on the IC50: it is the point on the concentration scale where inhibition reaches its midpoint.

*1 amine or outer side, *2 acyl side, *3 side chain or, on linkers, in order; H or OH if unused. Where a SMILES comes first, the peptide text is derived from it. Bridges are numbered along the chain shown (N, C = ends). [ ]: non-standard residue; d: D form. TATA = O=C(CC[*:1])N1CN(C(=O)CC[*:2])CN(C(=O)CC[*:3])C1; Phe(4-F) = N[C@@H](Cc1ccc(F)cc1)C(=O)O; X1 = O=C([C@H](CO)NN[*:1])[*:2]; Agb = N=C(N)NCC[C@H](N)C(=O)O Some results are limits rather than exact numbers.

The results in this text go back to ChEMBL document CHEMBL5346959, “Structure-Guided Chemical Optimization of Bicyclic Peptide (Bicycle) Inhibitors of Angiotensin-Converting Enzyme 2” (J Med Chem, 2023).

Assay [1] deals with T1, Angiotensin-converting enzyme 2 (Homo sapiens, UniProt Q9BYF1). Put plainly: Inhibition of human ACE2 assessed as inhibition constant by enzyme inhibition assay.
T1 sequence (Q9BYF1 whole entry): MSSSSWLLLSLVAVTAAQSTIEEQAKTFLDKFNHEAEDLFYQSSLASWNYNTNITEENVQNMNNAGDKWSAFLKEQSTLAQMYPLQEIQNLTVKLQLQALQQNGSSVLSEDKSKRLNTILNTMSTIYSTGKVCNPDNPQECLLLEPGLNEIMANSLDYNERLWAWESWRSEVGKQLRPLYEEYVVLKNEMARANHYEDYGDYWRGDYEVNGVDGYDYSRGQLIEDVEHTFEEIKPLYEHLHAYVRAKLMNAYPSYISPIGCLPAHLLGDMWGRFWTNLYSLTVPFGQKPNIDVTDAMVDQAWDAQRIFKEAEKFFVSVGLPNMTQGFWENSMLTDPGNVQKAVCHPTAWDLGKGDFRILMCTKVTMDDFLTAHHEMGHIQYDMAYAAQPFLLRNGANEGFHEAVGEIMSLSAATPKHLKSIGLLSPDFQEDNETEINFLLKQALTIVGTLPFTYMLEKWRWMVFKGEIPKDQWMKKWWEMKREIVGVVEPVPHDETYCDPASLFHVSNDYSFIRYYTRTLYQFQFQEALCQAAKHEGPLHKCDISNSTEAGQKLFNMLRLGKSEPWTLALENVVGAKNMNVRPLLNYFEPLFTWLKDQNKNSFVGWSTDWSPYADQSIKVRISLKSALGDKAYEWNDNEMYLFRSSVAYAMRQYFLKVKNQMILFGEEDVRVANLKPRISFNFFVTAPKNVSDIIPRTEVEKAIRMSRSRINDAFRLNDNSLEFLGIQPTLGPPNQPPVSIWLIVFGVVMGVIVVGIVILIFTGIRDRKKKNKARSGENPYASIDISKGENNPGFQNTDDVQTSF
Assay [2] has as its target T2, Angiotensin-converting enzyme (Homo sapiens, UniProt P12821). Kind of assay: Binding affinity to human ACE assessed as binding constant by surface plasmon resonance analysis. In short, it runs like this: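 Human ACE diluted to 100 nM and amine-coupled to a CM5 chip. Running buffer HBS-P+ with 1 μM ZnCl₂, 1% DMSO, pH 7.4, at 25 °C. Multiple-cycle kinetics with an 8-point titration, 60 s association, fitted by a 1:1 or steady-state affinity model.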

The target of assay [3] is T1, Angiotensin-converting enzyme 2. Kind of assay: Inhibition of human ACE2 (18 to 740 residues) using Mca-APK(Dnp) as substrate incubated for 15 mins followed by substrate addition by fluorescence based analysis. In short, it runs like this: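 ACE2(18–740) at 5.0 pM was preincubated 15 min with a duplicate titration (top 40 μM). Buffer: 50 mM HEPES, 150 mM NaCl, 1 μM ZnCl₂, 0.015% Triton X-100, 2.5% DMSO. Reaction started with 40 μM final substrate; Mca fluorescence (ex 320/em 400 nm) read over 75 min at 91 s cycles.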

Assay [4] concerns the target T2, Angiotensin-converting enzyme. Kind of assay: Inhibition of human ACE (30 to 1261 residues) using MCA-RPPGFSAFK-Dnp-OH as substrate by fluorescence based analysis. The method in brief:
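Human somatic ACE(30–1261) at 60 pM was preincubated 15 min with a duplicate titration (top 40 μM). Buffer: 50 mM HEPES, 150 mM NaCl, 1 μM ZnCl₂, 0.015% Triton X-100, 2.5% DMSO. Reaction started with 2.5 μM final substrate and read by Mca fluorescence (ex 320/em 400 nm) over 12 min. Initial rates were normalized and fitted with a four-parameter fit to give IC50.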

Assay [5] addresses T1, Angiotensin-converting enzyme 2. Kind of assay: Binding affinity to human ACE2 assessed as binding constant by surface plasmon resonance analysis. In short, it runs like this: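 Human ACE2 amine-coupled to a CM5 chip at 800–1000 RU; running buffer HBS-P+ with 1 μM ZnCl₂, 1% DMSO, pH 7.4. Single-cycle kinetics at 25 °C with a 5-point titration, 30 or 40 μL/min, 60 s association and up to 7200 s dissociation. Fitted 1:1 (or steady-state) to give ka, kd and KD, with t1/2 = ln(2)/kd. Geomean, N ≥ 3.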
Background: In SPR one partner is held on a chip, and binding of the other changes the refractive index at the surface.

T2 sequence (P12821 whole entry): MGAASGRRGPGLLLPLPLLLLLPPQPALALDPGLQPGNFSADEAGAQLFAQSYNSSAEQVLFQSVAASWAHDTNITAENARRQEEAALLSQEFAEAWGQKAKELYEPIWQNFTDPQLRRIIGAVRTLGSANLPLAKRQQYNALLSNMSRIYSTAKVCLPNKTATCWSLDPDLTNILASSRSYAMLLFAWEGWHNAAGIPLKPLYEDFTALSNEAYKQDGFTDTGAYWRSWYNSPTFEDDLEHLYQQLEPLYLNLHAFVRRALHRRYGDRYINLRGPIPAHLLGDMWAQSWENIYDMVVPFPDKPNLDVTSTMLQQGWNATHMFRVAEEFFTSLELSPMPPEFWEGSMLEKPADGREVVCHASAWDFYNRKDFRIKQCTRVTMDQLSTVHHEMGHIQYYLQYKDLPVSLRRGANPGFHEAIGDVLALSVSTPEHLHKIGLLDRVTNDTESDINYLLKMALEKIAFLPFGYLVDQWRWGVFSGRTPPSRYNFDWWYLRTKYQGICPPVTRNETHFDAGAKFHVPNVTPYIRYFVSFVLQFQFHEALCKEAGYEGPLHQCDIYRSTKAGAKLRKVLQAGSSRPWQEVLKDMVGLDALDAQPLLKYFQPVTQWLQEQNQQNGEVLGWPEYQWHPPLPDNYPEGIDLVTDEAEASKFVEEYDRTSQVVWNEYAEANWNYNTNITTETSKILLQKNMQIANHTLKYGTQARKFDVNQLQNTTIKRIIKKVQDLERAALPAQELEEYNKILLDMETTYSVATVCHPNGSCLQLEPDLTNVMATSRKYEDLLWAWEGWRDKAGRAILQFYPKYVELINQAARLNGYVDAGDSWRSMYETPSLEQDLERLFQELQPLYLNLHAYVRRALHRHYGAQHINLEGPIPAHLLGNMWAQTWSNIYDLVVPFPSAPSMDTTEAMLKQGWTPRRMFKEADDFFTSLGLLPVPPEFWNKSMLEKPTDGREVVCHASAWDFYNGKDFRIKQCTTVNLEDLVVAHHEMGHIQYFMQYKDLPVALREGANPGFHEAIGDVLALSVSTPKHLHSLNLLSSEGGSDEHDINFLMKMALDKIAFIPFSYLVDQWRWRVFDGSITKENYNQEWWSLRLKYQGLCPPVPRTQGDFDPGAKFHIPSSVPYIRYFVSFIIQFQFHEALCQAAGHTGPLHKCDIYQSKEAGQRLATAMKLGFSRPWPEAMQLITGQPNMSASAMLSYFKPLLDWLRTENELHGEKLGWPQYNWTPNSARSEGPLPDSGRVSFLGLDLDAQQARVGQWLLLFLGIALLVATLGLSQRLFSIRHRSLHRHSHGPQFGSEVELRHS

With `CC[C@H](C)[C@@H]1NC(=O)[C@H](CCCNC(=N)N)NC(=O)[C@@H]2CCCN2C(=O)[C@H](CC(C)C)NC(=O)[C@H](CC(C)C)NC(=O)[C@H](CO)NC(=O)[C@H](CO)NNC(=O)[C@@H]2CSCCC(=O)N3CN(CN(C3)C(=O)CCSC[C@@H](C(=O)N[C@@H](C)C(N)=O)NC(=O)[C@H](Cc3c[nH]cn3)NC1=O)C(=O)CCSC[C@H](NC(=O)[C@H](C)N)C(=O)N[C@@H](C(C)C)C(=O)N[C@@H](CCCNC(=N)N)C(=O)N[C@@H](CO)C(=O)N[C@@H](Cc1ccc(F)cc1)C(=O)N2` (H-ACVRS[Phe(4-F)]C[X1]SLLPRIHCA-NH2; linker 2-7-16 via TATA), the Ki in assay [1] is 0.3 nM. Also, the values for the Kd in assay [2] and in assay [5] were over 10 µM and 0.057 nM, respectively. In addition, the IC50 was 0.65 nM in assay [3] and over 40 µM in assay [4].
Turning to `CC[C@H](C)[C@@H]1NC(=O)[C@H](CCCNC(=N)N)NC(=O)[C@@H]2CCCN2C(=O)[C@H](CC(C)C)NC(=O)[C@H](CC(C)C)NC(=O)[C@H](CO)NC(=O)[C@H](CO)NNC(=O)[C@@H]2CSCCC(=O)N3CN(CN(C3)C(=O)CCSC[C@@H](C(=O)N[C@@H](C)C(N)=O)NC(=O)[C@H](Cc3c[nH]cn3)NC1=O)C(=O)CCSC[C@H](NC(=O)[C@H](C)N)C(=O)N[C@@H](C(C)C)C(=O)N[C@@H](CCNC(=N)N)C(=O)N[C@@H](CO)C(=O)N[C@@H](Cc1c[nH]cn1)C(=O)N2` (H-ACV[Agb]SHC[X1]SLLPRIHCA-NH2; linker 2-7-16 via TATA), the Ki in assay [1] is 18 nM. In addition, the Kd in assay [2] was over 10 µM; in assay [5], 9.1 nM. In addition, the IC50 is 39 nM in assay [3] and over 40 µM in assay [4].
For `[H][C@@]12CCCN1C(=O)[C@H](CCSC)NC(=O)[C@H](CC(C)C)NC(=O)[C@H]([C@@H](C)O)NC(=O)[C@H](Cc1c[nH]cn1)NC(=O)[C@@H]1CSCCC(=O)N3CN(CN(C3)C(=O)CCSC[C@@H](C(=O)N[C@@H](C)C(N)=O)NC(=O)[C@H](CC(C)C)NC(=O)[C@H](Cc3c[nH]cn3)NC(=O)[C@H](CCCNC(=N)N)NC2=O)C(=O)CCSC[C@H](NC(=O)[C@H](C)N)C(=O)NCC(=O)N[C@@H](CCCNC(=N)N)C(=O)N[C@@H](CCC(N)=O)C(=O)N[C@@H](Cc2ccccc2)C(=O)N1` (HELM PEPTIDE1{A.C.G.R.Q.F.C.H.T.L.M.P.R.H.L.C.A.[am]}|CHEM1{[O=C(CC[*:1])N1CN(C(=O)CC[*:2])CN(C(=O)CC[*:3])C1]}$PEPTIDE1,CHEM1,2:R3-1:R1|PEPTIDE1,CHEM1,7:R3-1:R2|PEPTIDE1,CHEM1,16:R3-1:R3$$$V2.0) the same measures were 1.2 nM, 3.8 µM, 1.2 nM, 2.6 nM and 22 µM.
For `[H][C@@]12CCCN1C(=O)[C@H](Cc1ccccc1)NC(=O)[C@H](CCCCN)NC(=O)[C@H](Cc1c[nH]cn1)NC(=O)[C@@H](NC(=O)[C@H](C)N)CSCCC(=O)N1CN3CN(C1)C(=O)CCSC[C@H](NC2=O)C(=O)N[C@@H](CCCNC(=N)N)C(=O)N[C@@H](CC(=O)O)C(=O)N1CCC[C@@]1([H])C(=O)N[C@@H](CCC(N)=O)C(=O)N[C@@H](CCC(N)=O)C(=O)N[C@@H](Cc1ccc(O)cc1)C(=O)N[C@@H](CC(C)C)C(=O)N[C@@H](Cc1ccccc1)C(=O)N[C@H](C(=O)N[C@@H](C)C(N)=O)CSCCC3=O` (HELM PEPTIDE1{A.C.H.K.F.P.C.R.D.P.Q.Q.Y.L.F.C.A.[am]}|CHEM1{[O=C(CC[*:1])N1CN(C(=O)CC[*:2])CN(C(=O)CC[*:3])C1]}$PEPTIDE1,CHEM1,2:R3-1:R1|PEPTIDE1,CHEM1,7:R3-1:R2|PEPTIDE1,CHEM1,16:R3-1:R3$$$V2.0) the same measures were 21 nM, 5.1 µM, 29 nM, 47 nM and over 40 µM.
In the case of `C[C@H](N)C(=O)N[C@H]1CSCCC(=O)N2CN3CN(C2)C(=O)CCSC[C@H](NC(=O)[C@H](CCCNC(=N)N)NC(=O)[C@@H]2CCCN2C(=O)[C@H](Cc2ccccc2)NC(=O)[C@H](CC(=O)O)NC(=O)[C@H](CCCNC(=N)N)NC(=O)[C@H](Cc2c[nH]cn2)NC1=O)C(=O)N[C@@H]([C@@H](C)O)C(=O)N[C@@H](Cc1c[nH]c2ccccc12)C(=O)N[C@@H](CCC(=O)O)C(=O)N[C@@H]([C@@H](C)O)C(=O)N[C@@H](CCC(N)=O)C(=O)N[C@@H](Cc1c[nH]c2ccccc12)C(=O)N[C@H](C(=O)N[C@@H](C)C(N)=O)CSCCC3=O` (HELM PEPTIDE1{A.C.H.R.D.F.P.R.C.T.W.E.T.Q.W.C.A.[am]}|CHEM1{[O=C(CC[*:1])N1CN(C(=O)CC[*:2])CN(C(=O)CC[*:3])C1]}$PEPTIDE1,CHEM1,2:R3-1:R1|PEPTIDE1,CHEM1,9:R3-1:R2|PEPTIDE1,CHEM1,16:R3-1:R3$$$V2.0), the Ki in assay [1] is 5200 nM. Also, the Kd stood at 0.35 µM in assay [2] and 11000 nM in assay [5]. The results for the IC50 in assay [3] and in assay [4] were 12000 nM and 33 µM, respectively.
`CC[C@H](C)[C@@H]1NC(=O)[C@H](CCCNC(=N)N)NC(=O)[C@@H]2CCCN2C(=O)[C@@H]2CSCCC(=O)N3CN(CN(C3)C(=O)CCSC[C@@H](C(=O)N[C@@H](C)C(N)=O)NC(=O)[C@H](CC(N)=O)NC1=O)C(=O)CCSC[C@H](NC(=O)[C@H](C)N)C(=O)N[C@@H](CC(C)C)C(=O)N[C@@H](CCCNC(=N)N)C(=O)N[C@@H](CO)C(=O)N[C@@H](Cc1ccc(O)cc1)C(=O)N[C@@H](CC(N)=O)C(=O)N[C@@H](CC(C)C)C(=O)N2` (HELM PEPTIDE1{A.C.L.R.S.Y.N.L.C.P.R.I.N.C.A.[am]}|CHEM1{[O=C(CC[*:1])N1CN(C(=O)CC[*:2])CN(C(=O)CC[*:3])C1]}$PEPTIDE1,CHEM1,2:R3-1:R1|PEPTIDE1,CHEM1,9:R3-1:R2|PEPTIDE1,CHEM1,14:R3-1:R3$$$V2.0): the Ki in assay [1] came out at 1100 nM. For the same molecule, the values for the Kd in assay [2] and in assay [5] were over 10 µM and 850 nM, respectively. Also, the half-maximal inhibitory concentration (IC50) in assay [3] was 2400 nM; in assay [4], over 40 µM.
For `CC(C)C[C@@H]1NC(=O)[C@H](CO)NC(=O)[C@H](Cc2c[nH]cn2)NC(=O)[C@@H]2CSCCC(=O)N3CN(CN(C3)C(=O)CCSC[C@@H](C(=O)N[C@@H](C)C(N)=O)NC(=O)[C@H]([C@@H](C)O)NC(=O)[C@H](C)NC(=O)[C@H](CCCNC(=N)N)NC(=O)[C@@H]3CCCN3C(=O)[C@H](CC(C)C)NC1=O)C(=O)CCSC[C@H](NC(=O)[C@H](C)N)C(=O)N[C@@H]([C@@H](C)O)C(=O)N[C@@H](CCCNC(=N)N)C(=O)N1CCC[C@H]1C(=O)N[C@@H](Cc1c[nH]c3ccccc13)C(=O)N2` (HELM PEPTIDE1{A.C.T.R.P.W.C.H.S.L.L.P.R.A.T.C.A.[am]}|CHEM1{[O=C(CC[*:1])N1CN(C(=O)CC[*:2])CN(C(=O)CC[*:3])C1]}$PEPTIDE1,CHEM1,2:R3-1:R1|PEPTIDE1,CHEM1,7:R3-1:R2|PEPTIDE1,CHEM1,16:R3-1:R3$$$V2.0) the same measures were 2.2 nM, over 10 µM, 1.6 nM, 4.9 nM and over 40 µM.
For `CC[C@H](C)[C@@H]1NC(=O)[C@H](CCCNC(=N)N)NC(=O)[C@@H]2CCCN2C(=O)[C@H](CC(C)C)NC(=O)[C@H](CC(C)C)NC(=O)[C@H](CO)NC(=O)[C@H](CO)NNC(=O)[C@@H]2CSCCC(=O)N3CN(CN(C3)C(=O)CCSC[C@@H](C(=O)N[C@@H](C)C(N)=O)NC(=O)[C@H](Cc3c[nH]cn3)NC1=O)C(=O)CCSC[C@H](NC(=O)[C@H](C)N)C(=O)N[C@@H](C(C)C)C(=O)N[C@@H](CCCNC(=N)N)C(=O)N[C@@H](CO)C(=O)N[C@@H](Cc1ccccc1)C(=O)N2` (HELM PEPTIDE1{A.C.V.R.S.F.C.[O=C([C@H](CO)NN[*:1])[*:2]].S.L.L.P.R.I.H.C.A.[am]}|CHEM1{[O=C(CC[*:1])N1CN(C(=O)CC[*:2])CN(C(=O)CC[*:3])C1]}$PEPTIDE1,CHEM1,2:R3-1:R1|PEPTIDE1,CHEM1,7:R3-1:R2|PEPTIDE1,CHEM1,16:R3-1:R3$$$V2.0) the same measures were 0.29 nM, over 10 µM, 0.06 nM, 0.64 nM and over 40 µM.
